Test results: ChEMBL document CHEMBL5108039, “Piperazine tethered bergenin heterocyclic hybrids: design, synthesis, anticancer activity, and molecular docking studies” (RSC Med Chem, 2022)

Assays:
HCT-15 = assay: Cytotoxicity against human HCT-15 cells assessed as cell growth inhibition; format: functional, cell-based
In short: (§1)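 Compounds were dissolved in sterile DMSO as 10 mg ml−1 stocks and tested for in vitro growth inhibition of human cancer cell lines. Doxorubicin was the standard drug and DMSO (0.01%) the vehicle control. IC50 values are reported as means.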

CAL-27 [1] = assay: Cytotoxicity against human CAL-27 cells assessed as cell growth inhibition; format: functional, cell-based; in short: as §1
SCC-9 [2] = assay: Cytotoxicity against human SCC-9 cells assessed as cell growth inhibition; format: functional, cell-based; in short: as §1
A549 = assay: Cytotoxicity against human A549 cells assessed as cell growth inhibition; format: functional, cell-based
In short: (§2)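 Compounds were dissolved in sterile DMSO as 10 mg ml−1 stocks and tested in vitro for cytotoxicity in a cell-line panel, with DMSO (0.01%) as vehicle control and doxorubicin as standard. Mean IC50 values were reported, and the normal lung epithelial cells were tested up to 100 μM.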

MCF7 = assay: Cytotoxicity against human MCF7 cells assessed as cell growth inhibition; format: functional, cell-based; in short: as §1
[3] = Cytotoxicity against human BEAS-2B cells assessed as cell growth inhibition; format: toxicity, cell-based; in short: as §2
CAL-27 [4] = assay: Cell cycle arrest in human CAL-27 cells assessed as accumulation at G0/G1 phase at 10 uM incubated for 24 hrs by flow cytometry (reference value: 77.6 %); format: functional
CAL-27 [5] = assay: Cell cycle arrest in human CAL-27 cells assessed as accumulation at G0/G1 phase at 34 uM incubated for 24 hrs by flow cytometry (reference value: 77.6 %); format: functional
CAL-27 [6] = assay: Cell cycle arrest in human CAL-27 cells assessed as accumulation at S phase at 10 uM incubated for 24 hrs by flow cytometry (reference value: 3.6 %); format: functional
CAL-27 [7] = assay: Cell cycle arrest in human CAL-27 cells assessed as accumulation at S phase at 34 uM incubated for 24 hrs by flow cytometry (reference value: 3.6 %); format: functional
CAL-27 [8] = assay: Cell cycle arrest in human CAL-27 cells assessed as accumulation at G2/M phase at 10 uM incubated for 24 hrs by flow cytometry (reference value: 11.9 %); format: functional
CAL-27 [9] = assay: Cell cycle arrest in human CAL-27 cells assessed as accumulation at G2/M phase at 34 uM incubated for 24 hrs by flow cytometry (reference value: 11.9 %); format: functional
SCC-9 [10] = assay: Cell cycle arrest in human SCC-9 cells assessed as accumulation at G0/G1 phase at 17 uM incubated for 24 hrs by flow cytometry (reference value: 70.8 %); format: functional
SCC-9 [11] = assay: Cell cycle arrest in human SCC-9 cells assessed as accumulation at G0/G1 phase at 34 uM incubated for 24 hrs by flow cytometry (reference value: 70.8 %); format: functional
SCC-9 [12] = assay: Cell cycle arrest in human SCC-9 cells assessed as accumulation at S phase at 17 uM incubated for 24 hrs by flow cytometry (reference value: 14.4 %); format: functional
SCC-9 [13] = assay: Cell cycle arrest in human SCC-9 cells assessed as accumulation at S phase at 34 uM incubated for 24 hrs by flow cytometry (reference value: 14.4 %); format: functional
SCC-9 [14] = assay: Cell cycle arrest in human SCC-9 cells assessed as accumulation at G2/M phase at 17 uM incubated for 24 hrs by flow cytometry (reference value: 14.2 %); format: functional
SCC-9 [15] = assay: Cell cycle arrest in human SCC-9 cells assessed as accumulation at G2/M phase at 34 uM incubated for 24 hrs by flow cytometry (reference value: 14.2 %); format: functional
CAL-27 [16] = assay: Induction of apoptosis in human CAL-27 cells assessed as live cells at 10 uM incubated for 24 hrs by Annexin V-FITC/PI staining based flow cytometric analysis (reference value: 99.8 %); format: functional
In short: (§3)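 CAL27 cells were treated with vehicle, doxorubicin or test compounds at 10–63 μM, and apoptosis was assessed by annexin V–FITC/PI staining with flow cytometry. Cells were scored as live, early apoptotic, late apoptotic or necrotic. The vehicle was DMSO (0.01%).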

CAL-27 [17] = assay: Induction of apoptosis in human CAL-27 cells assessed as early apoptotic cells at 10 uM incubated for 24 hrs by Annexin V-FITC/PI staining based flow cytometric analysis (reference value: 0.1 %); format: functional; in short: as §3
CAL-27 [18] = assay: Induction of apoptosis in human CAL-27 cells assessed as late apoptotic cells at 10 uM incubated for 24 hrs by Annexin V-FITC/PI staining based flow cytometric analysis (reference value: 0.1 %); format: functional; in short: as §3
CAL-27 [19] = assay: Induction of apoptosis in human CAL-27 cells assessed as necrotic cells at 10 uM incubated for 24 hrs by Annexin V-FITC/PI staining based flow cytometric analysis (reference value: 0.0 %); format: functional; in short: as §3
CAL-27 [20] = assay: Induction of apoptosis in human CAL-27 cells assessed as live cells at 34 uM incubated for 24 hrs by Annexin V-FITC/PI staining based flow cytometric analysis (reference value: 99.8 %); format: functional; in short: as §3
CAL-27 [21] = assay: Induction of apoptosis in human CAL-27 cells assessed as early apoptotic cells at 34 uM incubated for 24 hrs by Annexin V-FITC/PI staining based flow cytometric analysis (reference value: 0.1 %); format: functional; in short: as §3
CAL-27 [22] = assay: Induction of apoptosis in human CAL-27 cells assessed as late apoptotic cells at 34 uM incubated for 24 hrs by Annexin V-FITC/PI staining based flow cytometric analysis (reference value: 0.1 %); format: functional; in short: as §3
CAL-27 [23] = assay: Induction of apoptosis in human CAL-27 cells assessed as necrotic cells at 34 uM incubated for 24 hrs by Annexin V-FITC/PI staining based flow cytometric analysis (reference value: 0.0 %); format: functional
SCC-9 [24] = assay: Induction of apoptosis in human SCC-9 cells assessed as live cells at 17 uM incubated for 24 hrs by Annexin V-FITC/PI staining based flow cytometric analysis (reference value: 95.7 %); format: functional
SCC-9 [25] = assay: Induction of apoptosis in human SCC-9 cells assessed as early apoptotic cells at 17 uM incubated for 24 hrs by Annexin V-FITC/PI staining based flow cytometric analysis (reference value: 2.8 %); format: functional
SCC-9 [26] = assay: Induction of apoptosis in human SCC-9 cells assessed as late apoptotic cells at 17 uM incubated for 24 hrs by Annexin V-FITC/PI staining based flow cytometric analysis (reference value: 1.4 %); format: functional
SCC-9 [27] = assay: Induction of apoptosis in human SCC-9 cells assessed as necrotic cells at 17 uM incubated for 24 hrs by Annexin V-FITC/PI staining based flow cytometric analysis (reference value: 0.1 %); format: functional
SCC-9 [28] = assay: Induction of apoptosis in human SCC-9 cells assessed as live cells at 34 uM incubated for 24 hrs by Annexin V-FITC/PI staining based flow cytometric analysis (reference value: 95.7 %); format: functional
SCC-9 [29] = assay: Induction of apoptosis in human SCC-9 cells assessed as early apoptotic cells at 34 uM incubated for 24 hrs by Annexin V-FITC/PI staining based flow cytometric analysis (reference value: 2.8 %); format: functional
SCC-9 [30] = assay: Induction of apoptosis in human SCC-9 cells assessed as late apoptotic cells at 34 uM incubated for 24 hrs by Annexin V-FITC/PI staining based flow cytometric analysis (reference value: 1.4 %); format: functional
SCC-9 [31] = assay: Induction of apoptosis in human SCC-9 cells assessed as necrotic cells at 34 uM incubated for 24 hrs by Annexin V-FITC/PI staining based flow cytometric analysis (reference value: 0.1 %); format: functional

## COc1c(O)c(CN2CCN(CC(=O)Nc3nc(-c4ccccc4)cs3)CC2)c2c(c1O)C1O[C@H](CO)[C@@H](O)[C@H](O)C1OC2=O (some centres undefined)
HCT-15
  IC50: 69.7 µM
CAL-27 [1]
  IC50: 20.7 µM
SCC-9 [2]
  IC50: 34.4 µM
A549
  IC50: > 100 µM
MCF7
  IC50: > 100 µM
[3]
  IC50: > 100 µM
CAL-27 [4]
  Activity: 87.4%
CAL-27 [5]
  Activity: 85.6%
CAL-27 [6]
  Activity: 2.9%
CAL-27 [7]
  Activity: 4.1%
CAL-27 [8]
  Activity: 10.6%
CAL-27 [9]
  Activity: 10.8%
SCC-9 [10]
  Activity: 71%
SCC-9 [11]
  Activity: 73.6%
SCC-9 [12]
  Activity: 16.5%
SCC-9 [13]
  Activity: 12.6%
SCC-9 [14]
  Activity: 11.8%
SCC-9 [15]
  Activity: 10.3%
CAL-27 [16]
  Activity: 94.5%
CAL-27 [17]
  Activity: 1.2%
CAL-27 [18]
  Activity: 2.2%
CAL-27 [19]
  Activity: 2%
CAL-27 [20]
  Activity: 88.7%
CAL-27 [21]
  Activity: 2.2%
CAL-27 [22]
  Activity: 4.8%
CAL-27 [23]
  Activity: 4.3%
SCC-9 [24]
  Activity: 28%
SCC-9 [25]
  Activity: 28.8%
SCC-9 [26]
  Activity: 42%
SCC-9 [27]
  Activity: 1.3%
SCC-9 [28]
  Activity: 20.2%
SCC-9 [29]
  Activity: 32.4%
SCC-9 [30]
  Activity: 45.6%
SCC-9 [31]
  Activity: 1.8%
